# Laboratory results as given in ChEMBL document CHEMBL4513216, “Probing the Open Global Health Chemical Diversity Library for Multistage-Active Starting Points for Next-Generation Antimalarials” (ACS Infect Dis, 2020).
# Experiment: Toxicity liver stage against HepG2, at 10uM
# Assay type: cell-based
# Design: test concentration 10 uM, cell line HepG2-A16-CD81EGFP
# Settings: human, HepG2-A16-CD81EGFP cells; read-out: INHIBITION
# Outline: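 Uninfected HepG2-A16-CD81EGFP cells, 3 × 10^3 per well, 1536-well, plated on prespotted compound at 10 μM final, parasite-free screening media added to match infected plates; puromycin 10 μM positive, DMSO 0.5% negative; run in parallel with 48 h PbLuc assay at 37 °C, 5% CO2; viability by CellTiter-Glo luminescence, normalized to controls.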
row,Compound,cytotoxicity at 10 µM [%]
1,Cc1nc(C2CCCN2C(=O)CCc2ccc(F)cc2)ncc1C(N)=O (stereo not given),-15.7
2,COc1ccccc1OCCCc1cc(C#N)ccn1,-11.5
3,CCOCCC(=O)N1CCCN(Cc2csc(CC)n2)CC1,3.9
4,Cc1cnn(CCNCC(O)c2ccc3c(c2)OCCO3)c1 (stereo not given),3.31
5,Cc1ccccc1C1CCN(CCNC(=O)CS(C)(=O)=O)C1 (stereo not given),-49.5
6,CCc1ncc2c(n1)CN(CC(=O)NCCOc1ccccc1)CC2,-2.11
7,c1cc(-c2noc([C@@H]3Cc4nc[nH]c4CN3)n2)ccn1,-0.873
8,CN(Cc1cnn(C)c1)C(=O)NC1CCN(c2ncccn2)CC1,-5.82
9,CCOc1ccccc1OC1CCN(C(=O)c2cnns2)CC1,-3.14
10,CCN(C)S(=O)(=O)N1CCCC1CC(=O)c1cccs1 (stereo not given),-29
11,Cn1ncc2c(=O)[nH]c(N3CCN(C(=O)c4ccsc4)CC3)nc21,-6.17
12,Cc1ccc(N2C(=O)N[C@@H]3CCN(C(=O)C4CCCC4)[C@@H]3C2=O)cc1,0.199
13,Cc1cncc(C(=O)N2C[C@@H](C(=O)O)[C@H](C(C)C)C2)c1,-4.31
14,CCc1c(C)nc(C)nc1N1C[C@@H](CN(CC)CCO)[C@@H](CO)C1,1.5
15,c1ccc(OCCN2CCCCC2Cn2cncn2)cc1 (stereo not given),-15.7
16,Cc1cc(=O)[nH]cc1C(=O)N1CCN(C)c2ccccc2C1,-10.1
17,CCOc1cccc(NC(=O)c2cnc(C)cn2)n1,4.14
18,Fc1cnc(N2CCN3C[C@H](Oc4cccnc4)C[C@H]3C2)nc1,13.1
19,O=C(CCC1CCCC1)NCCn1nc(C2CCNC2)c2nccnc21 (stereo not given),6.28
20,Fc1ccc(-c2cnc(CNC3CCc4ncnn4C3)o2)cc1 (stereo not given),-0.174
21,N#Cc1ccc(F)c(CNC(=O)NC(CO)c2ccccc2)c1 (stereo not given),4.16
22,O=c1nc(SCc2cccnc2)c2c(n1CCO)CCC2,-18

row,Compound,cytotoxicity at 10 µM [%]
1,O=C(NCC(F)(F)F)c1ccc(-n2cncn2)nn1,-1.66
2,O=C(NCc1cccnc1)[C@@H]1C[C@@H]2CCN(c3ncc(F)cn3)C[C@@H]2O1,-72.1
3,CNC(=O)C1Cn2ccnc2C2(CCN(Cc3csc(C)n3)CC2)O1 (stereo not given),-151
4,Cn1c(C(=O)N2CCC(C(N)=O)C2)c(Cl)c2ccccc21 (stereo not given),2.03
5,O=S(=O)(NCC1(O)CCOc2ccccc21)c1ccc(Cl)s1 (stereo not given),6.87
6,CC(C)(C)C(=O)Nc1cnn(-c2ccccc2S(C)(=O)=O)c1,3.65
7,COCCN1CCO[C@H]2[C@H](OCc3cccc(C)n3)CC[C@@H]21,-1.01
8,CCC(C(=O)NC1(C(N)=O)CCCC1)n1cccn1 (stereo not given),-9.13
9,COc1ccccc1CC(C)(C)NC(=O)CC(F)(F)F,6.08
10,CC(C)(C)c1cc(NC(=O)CN2CCc3cncnc3C2)on1,-8.78
11,O=C(c1ccco1)N1C[C@H]2CCCN(C(=O)c3ccsc3)[C@H]2C1,8.36
12,COCc1ccccc1C(=O)N1CCCC(n2nc(C)cc2C)C1 (stereo not given),-10.5
13,CCN(Cc1cnc(NCc2ccccc2)nc1)C1CCS(=O)(=O)C1 (stereo not given),-15.3
14,Cc1cc(C)n(CCC(=O)N2CCCCC2c2nccs2)n1 (stereo not given),10.3
15,C[S+]([O-])c1nncn1CC(=O)c1cccc(Br)c1 (stereo not given),1.08
16,COc1ccc(CN2C[C@@H]3OCC(=O)N(Cc4nccn4C)[C@@H]3C2)cc1,4.24
17,CN(CCN1CCOC1=O)CC(=O)Nc1ccc(Cl)c(Cl)c1,-52.4
18,Cn1nccc1-c1ncc(-c2cc(C(=O)O)n(CC3CC3)c2)cn1,1.55
19,Cc1ccc(C(=O)Nc2ccc(S(=O)(=O)/N=C3\CCCN3C)cc2)s1,0.174
20,CC(C)c1ccc(C2CC(=O)Nc3c2cnn3C)cc1 (stereo not given),-2.9
21,CC(C)CC(NC(=O)c1cccs1)c1nc2cccnc2n1C (stereo not given),7.27
22,CN(C)c1ccc(C(=O)N2CCC(c3cc4ncccc4[nH]3)CC2)cc1,-2.32

row,Compound,cytotoxicity at 10 µM [%]
1,COc1ccc(OCC(C)NS(C)(=O)=O)cc1 (stereo not given),16.6
2,CN(C)C[C@H]1C[C@@H](CO)CN(C(=O)CCc2nc(Cl)n[nH]2)C1,-3.73
3,NC1(c2nc(C(F)(F)F)cc(=O)[nH]2)CCCCC1,11
4,Cc1cc(C[C@@H]2CCC[C@H]2NCc2ccc(C(F)(F)F)cc2)on1,-10.1
5,CCN1CCC(CC(=O)N(C)CC(=O)c2ccc(O)cc2)CC1,1.73
6,Cc1cc(-c2cnn(CCNC(=O)c3cccnc3)c2C2CC2)on1,0.565
7,Nc1nc2c(c(NCc3nc(-c4ccncc4)n[nH]3)n1)CCCC2,-0.0554
8,COCC(O)CN(C)C(=O)NCc1ccc(S(C)(=O)=O)cc1 (stereo not given),1.72
9,COCC(=O)Nc1ccc(-c2noc([C@@H]3CCCN3CC(C)C)n2)cn1,5.82
10,c1cc(-c2noc([C@@H]3CCCN3CC3CC3)n2)cc(N2CCCC2)n1,4.12
11,CC(C)COC(=O)N1CCCN(Cc2nnc(C(C)(C)C)o2)CC1,11.1
12,CC(=O)N1CCC(C(=O)N2CCC2c2nc(-c3ccc(C)s3)no2)CC1 (stereo not given),3.15
13,c1ccc2c(OCCN3CCn4c(nnc4C4CC4)C3)cccc2c1,-3.87
14,COCCN(C)C[C@H]1C[C@H](CO)CN(C(=O)c2ccc(=O)n(C)c2)C1,-1.06
15,COC1(CNC(=O)c2ccoc2)CCSC1 (stereo not given),-10.8
16,Cn1nc(C2CC2)c2c1NC(=O)CC2c1ccc(CN2CCCCC2)s1 (stereo not given),-6.37
17,Cc1noc(CNc2c(N3CCCC3)cccc2N2CCCC2)n1,0.184
18,CCOCC(=O)N(C)Cc1nc(C(F)(F)F)cs1,2.49
19,CC(C)(C)CCN1CCCC(Cn2cc(CCO)nn2)C1 (stereo not given),-13.9
20,COC(=O)CCC(=O)N1CCC2(CN(Cc3cccc(Cl)c3)C2)C1,-62.4
21,CC[C@H]1CN(C(=O)c2cnc(N3CCN(C)CC3)nc2C)CC[C@@]1(C)O,-4.15
22,COC(=O)C1C=CCN1C(=O)c1cc(COc2ccccc2)[nH]n1 (stereo not given),-4.45

row,Compound,cytotoxicity at 10 µM [%]
1,O=C(NCC1CCC(c2ccnc3ncnn23)CC1)c1ccccn1 (stereo not given),3.64
2,COc1ccc(C)cc1NS(=O)(=O)c1ccc(CCNC(C)=O)s1,0.549
3,CN1CCc2c(c(COc3cncnc3)nn2CC2CC2)C1,8.61
4,CCN(Cc1nc2c(cnn2C)c(=O)[nH]1)c1cccc(Cl)c1,1.18
5,CC1(CNC(=O)NCc2ccsc2)CCCS1 (stereo not given),1.82
6,CN(C)Cc1nnc(C2CCCN(c3nccc4ccccc34)C2)n1C (stereo not given),-0.928
7,N#Cc1ccc(Cn2cncn2)c(F)c1,-1.49
8,CCNc1cc2c(nn1)CCN(C(=O)c1ccnc(C)n1)C2,-5.04
9,CN(C)CCN1C(=O)CCC12CCCN(C(=O)c1ccncc1F)C2 (stereo not given),3.06
10,CC(=O)Nc1nc(-c2ccccc2)c[nH]1,-1
11,Cc1cc2c(N3CCC(N(C)Cc4cnn(C)c4)CC3)ncnc2s1,-1.13
12,Cc1nn(C)c(C)c1OCC(=O)N1CCCC1,-10.9
13,Cc1noc(C)c1CN(C)C(=O)C1CCN(S(N)(=O)=O)CC1,7.47
14,Cc1ccc(CC(=O)NCC(O)c2ccc(Cl)cc2Cl)cn1 (stereo not given),-10.1
15,Cc1ccc(C(=O)N2CCCC3(C2)C(=O)N(C)c2ccccc23)c(=O)[nH]1 (stereo not given),-7.52
16,CC1CN(C)CCN1C(=O)c1ccn(-c2cccc(Cl)c2)n1 (stereo not given),-26.3
17,CNC(=O)CCNC(=O)c1cc(Br)c2c(c1)OCCO2,3.82
18,c1coc(CN2CCC3(CCOCC3COCC3CC3)CC2)c1 (stereo not given),2.79
19,CC(C)C(=O)N1CCCC(Cc2ccccn2)C1 (stereo not given),-5.3
20,CCn1c(C2CCCNC2)nn(Cc2ccc(C(=O)NC)o2)c1=O (stereo not given),8.25
21,CN(CC(=O)NC(C)(C#N)C1CC1)Cc1nc2ccccc2n1C (stereo not given),-3.72
22,Cc1cccc(-n2cc3nc(N4CCC(C)CC4)[nH]cc-3c2=O)c1,0.738

row,Compound,cytotoxicity at 10 µM [%]
1,CCc1nc(CN(C)CC2CCN(CCO)CC2)no1,-9.68
2,Cc1cc(N2CCCN(C(=O)Cc3ccc(O)c(Cl)c3)CC2)ccn1,-17.3
3,COCCCN1C(=O)CC[C@H]2CN(c3cnc4ccccc4n3)CC[C@H]21,5.77
4,CC(c1ccccc1)N(C)CC(=O)NCCC#N (stereo not given),3.52
5,CCCN(Cc1ccccc1O)S(=O)(=O)N(C)CC,10.2
6,CC(=O)N1C[C@H]2CC[C@@H](C1)N(S(=O)(=O)c1ccccc1Cl)C2,-4
7,CS(=O)(=O)NC[C@]12COC[C@H]1CN(C(=O)c1ccncn1)C2,9.2
8,O=C(NCCN1CCOCC1)N(Cc1ccoc1)C1CCCCC1,-0.315
9,CCC(=O)N1CCC2(CCN(Cc3cccc(F)c3)CC2)CC1,-4.82
10,CN(C)Cc1nc(-n2cnc(C(=O)NC3CCCC3)c2)n2ccccc12,7.75
11,CS(=O)(=O)N1C[C@@H]2CCN(C(=O)c3cscn3)[C@@H]2C1,9.79
12,Cn1cc(CN2CCCC23CCN(c2nc4ccccc4s2)CC3)cn1,4.86
13,Cc1ncc(CN2CCCC2)c2cc(C(=O)c3ccc(Br)cc3)oc12,1.46
14,Cc1nc(N(C)C)nc(C)c1NS(=O)(=O)c1ccc(F)cc1F,-3.58
15,O=C(Nc1cccc(CN2CCOC2=O)c1)N1CCOCC1,-8.6
16,Nc1nnc(CCNc2ncnc3c2CCN(C(=O)C2CC2)C3)s1,-7
17,O=C1N(c2cccnc2)CCC12CCCN(Cc1ccoc1)C2 (stereo not given),-1.6
18,COCCN1CCN(Cc2cnc(C)nc2)CC1,-22.8
19,O=C1CCN(C(=O)NCc2cccc(Oc3ccccc3)c2)CCN1,4.11
20,CCc1ncc(CN2CCc3nc4sc(C)cc4c(=O)n3CC2)cn1,-6.47
21,Cc1cccc2c1cnn2CCCNC(=O)CCCC(=O)O,-11.1
22,Cc1cc(C)nc(N2CCCC(C)(c3[nH]ncc3C(=O)N(C)C)C2)n1 (stereo not given),7.42
